Screens as filed in PubChem BioAssay.
A selection: hits, their analogues and other compounds. The true share with any hit is near 8.7%.
Cav32 inh: inhibitors of human Cav3.2 T-type calcium channel; O95180; B-score at 10 µM; Cav3.2-expressing cells, Fluo-4 calcium fluorescence FDSS; active compounds read low; 4% of 100,000 active;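 active = single-dose well whose peak fluorescence ratio is a statistical outlier from its plate by either plate-standardised score or position-corrected B-score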
Pyk2 oligo antag: Pyk2 (human) oligomerization antagonism. 0.83% of 99,000 active. AID 1347419. Q293 cells, Pyk2 FERM NanoBiT luminescence; active compounds read low. z-score (the deposit names both 25 µM and 10 µM);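 active = Z-score of -3 or lower, scaled per plate to the spread of control and sample wells; inactive = z-score above -3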;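 note: negative z-score means lost luminescence so less FERM oligomerization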
PostGolgi yeast: growth inhibition of a yeast mutant, post-Golgi transport screen; post-Golgi transport phenotypic cell assay; inhibition, % at 10 µM; 0.9% of 98,000 active; AID 739;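 note: yeast cells grown in 1536-well plates; yeast grown about 18 h at 30C before absorbance read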
E coli WT exp: growth inhibitors of E. coli BW25113 wild type; growth inhibition, % at 100 µM; AID 710; 0.15% of 98,000 active; OD600 absorbance;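 active = growth inhibition above about 50% at one test dose, limit read from the data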;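 note: growth measured after 20 h incubation at 37 °C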
tolC growth inh: growth inhibitors of E. coli BW25113 tolC mutant | OD615 | growth inhibition, % at 10 µM (by protocol) | 2.2% of 65,000 active | AID 573;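 active = growth inhibition at or above a cutoff equal to the mean over every tested compound plus 3 SD, cut at about 60% in these data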;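 note: growth measured after 20 h incubation at 37 °C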
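Material: E. coli BW25113 ΔtolC::kan, tolC deletion mutant strain. Measure: percent growth inhibition. Schedule: 37 °C, 20 h exposure. Doses: single-point testing at 10 µM. Signal: A615 absorbance measurement. Buffer or medium: kanamycin-containing LB broth (50 µg/mL).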
PostGolgi ctrl: yeast control strain growth, post-Golgi counter-screen; efflux-deficient yeast background strain, growth absorbance A615, 16 h; inhibition, % at 10 µM; 5% of 98,000 active
Starred values were filed as active, the others as inactive. Cut-off read from the data, not from the text of the source, unless noted: active = inhibition above about 30%; inactive = the rest.

Screening Cc1cccc(S(=O)(=O)c2c(N)n(/N=C/c3ccco3)c3nc4ccccc4nc23)c1 returned Cav32 inh -0.15, Pyk2 oligo antag -0.2, PostGolgi yeast 6, E coli WT exp -10, tolC growth inh 12 and PostGolgi ctrl 32*.
Screening O=c1cc(Cl)c(-c2ccccc2)n[nH]1 returned Cav32 inh -1, Pyk2 oligo antag -0.43, PostGolgi yeast 0, E coli WT exp 14 and PostGolgi ctrl 4.
`Cc1cc(NC(=O)C2CCC2)n(-c2ccccn2)n1` gave Cav32 inh 0.44, Pyk2 oligo antag 0.28, PostGolgi yeast -4, E coli WT exp 0, tolC growth inh -9 and PostGolgi ctrl 2.
For O=C(Oc1ccc(Cl)c2cccnc12)c1ccco1 the results were Cav32 inh 0.34, Pyk2 oligo antag -0.11, PostGolgi yeast -5, E coli WT exp 100* and PostGolgi ctrl 12.
For CC(C)(C)n1nnnc1C(c1cccs1)N(Cc1ccc(Cl)cc1)CC1CCCO1 (configuration not stated) the results were Cav32 inh -4.6*, Pyk2 oligo antag -1.6, PostGolgi yeast -4, E coli WT exp -8 and PostGolgi ctrl 9.
Screening Cc1ccc(C)c(N2CCN(C(=O)C3CCN(S(=O)(=O)c4c(C)noc4C)CC3)CC2)c1 returned tolC growth inh 16.
For Cc1cccc(OCCCSc2nc3ccc(C)cc3[nH]2)c1 the results were Cav32 inh -4.6*, Pyk2 oligo antag 3.7, PostGolgi yeast -8, E coli WT exp -12 and PostGolgi ctrl 8.
For O=C(NCC1CCCO1)c1ccccc1-c1nc(-c2ccc(Cl)cc2)no1 (configuration not stated) the results were Cav32 inh -0.28, Pyk2 oligo antag -0.44, PostGolgi yeast 5, E coli WT exp 3, tolC growth inh 16 and PostGolgi ctrl 2.
`Cc1ccc(SCCNC(=O)c2ccc(C)c(S(=O)(=O)Nc3cccc(C)c3)c2)cc1` gave Cav32 inh -4.6*, Pyk2 oligo antag -1.6, PostGolgi yeast -10, E coli WT exp -7 and PostGolgi ctrl 25.
`Cc1ccc(CNC(=O)CCOc2ccc(C(C)(C)C)cc2)cc1` gave Cav32 inh -1.1, Pyk2 oligo antag 0.52, PostGolgi yeast -6, E coli WT exp -1 and PostGolgi ctrl 23.
Screening O=C(NC1CC1)c1cc(-c2ccccn2)nc2ccccc12 returned Pyk2 oligo antag -0.28, PostGolgi yeast 1, E coli WT exp 2 and PostGolgi ctrl 34*.
For CCOC(=O)C1CCN(C(C(=O)NC2CCCC2)c2ccc(C)cc2)CC1 (configuration not stated) the results were Cav32 inh 0.55, PostGolgi yeast 6, E coli WT exp 9 and PostGolgi ctrl -7.
`COc1ccc(Oc2c(-c3ccc(O)cc3O)n[nH]c2C)cc1` gave Cav32 inh -8.8*, Pyk2 oligo antag -2.1, PostGolgi yeast 0, E coli WT exp 17, tolC growth inh 54 and PostGolgi ctrl 1.
`CSc1cccc(NC(=O)CN(c2ccc(C)cc2C)S(C)(=O)=O)c1` gave Cav32 inh -7.9*, Pyk2 oligo antag -3, PostGolgi yeast -14, E coli WT exp -8, tolC growth inh 29 and PostGolgi ctrl 8.
For COc1ccccc1/C=C/C(=O)NCC(=O)N/N=C/c1cc(Br)ccc1OC the results were Cav32 inh -9.3*, Pyk2 oligo antag -0.11, PostGolgi yeast -5, E coli WT exp 0 and PostGolgi ctrl 1.
For Brc1c(OCCOCCn2cncn2)ccc2ccccc12 the results were Cav32 inh -0.16, Pyk2 oligo antag -0.33, PostGolgi yeast -10, E coli WT exp 6, tolC growth inh 14 and PostGolgi ctrl 8.
`COc1ccc(-c2cn3c(C)c(C(=O)N4CCc5ccccc5C4)sc3n2)cc1` gave tolC growth inh 28.
`O=C1c2ccccc2C(=O)N1CCc1csc(-c2cccc(F)c2)n1` gave Cav32 inh -1.5, Pyk2 oligo antag -1.3, PostGolgi yeast -5, E coli WT exp -20 and PostGolgi ctrl 42*.
O=C(NCCc1ccccc1F)C(=O)Nc1nccs1 was read as Cav32 inh 2.1, Pyk2 oligo antag 0.42, PostGolgi yeast -11, E coli WT exp -4 and PostGolgi ctrl 30*.
Screening O=S(=O)(c1ccc(N2CCCC2)nc1)N1CCOCC1 returned Cav32 inh 0.022, Pyk2 oligo antag -0.48, PostGolgi yeast 9, E coli WT exp 4 and PostGolgi ctrl 11.
Screening CCCCCCOC(=O)Cc1c(C)nc(-c2ccccc2)[nH]c1=O returned Cav32 inh -1.6, Pyk2 oligo antag 2.2, PostGolgi yeast -8, E coli WT exp -3 and PostGolgi ctrl 34*.
For O=C(NC1CCCCC1)C(c1ccco1)N(C(=O)C(F)(F)F)C1CC1 (configuration not stated) the results were Cav32 inh 0.036 and Pyk2 oligo antag 3.7.
`O=C1OC(c2ccccc2)=N/C1=C\N1CCCCC1` gave Cav32 inh 0.0011, Pyk2 oligo antag 1.1, PostGolgi yeast 3, E coli WT exp 2 and PostGolgi ctrl 13.
Screening CCC(C(=O)N1CCc2ccccc2C1)n1nc(C)n2c(cc3occc32)c1=O (configuration not stated) returned Cav32 inh 0.66, Pyk2 oligo antag -1, PostGolgi yeast -4, E coli WT exp -4, tolC growth inh 0 and PostGolgi ctrl 30*.
`CCOC(=O)c1cnc(-n2nc(C)cc2C)nc1Nc1ccc(N(C)C)cc1` gave Cav32 inh -4, Pyk2 oligo antag -0.95, PostGolgi yeast 2, E coli WT exp 7, tolC growth inh 78* and PostGolgi ctrl 29.
Screening COc1cnc(-c2ccccn2)nc1Oc1ccc(Cl)c2ccccc12 returned Pyk2 oligo antag -1.4, PostGolgi yeast 24, E coli WT exp -1 and PostGolgi ctrl 63*.
Screening CCN(CC)CCOC(=O)C1c2ccccc2Oc2ccccc21 returned Cav32 inh 0.81, Pyk2 oligo antag 0.39, PostGolgi yeast 1, E coli WT exp 5 and PostGolgi ctrl 23.
`COc1ccccc1C(=O)Nc1cc2ccccc2oc1=O` gave Cav32 inh -0.015, Pyk2 oligo antag 0.24, PostGolgi yeast 4, E coli WT exp -3 and PostGolgi ctrl 1.
